Measured values published in PubChem BioAssay.
Values without a mark were called inactive.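 Rule for the calls, unless noted: active = viability at or below 30% in both replicate assays; inconclusive = viability at or below 30% in just one of the two assays; inactive = the rest.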

Test: reduced viability of SK-BR-3 breast cancer cells – cell-based, 24 h, human, pilot screen (AID 572;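 active = viability at or below 10% of carrier control in both of two separate runs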;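 note: compound exposure lasted between 18 and 24 h rather than exactly 24 h; 100% = carrier-treated control wells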)
Conditions: SK-BR-3 viability, CellTiter-Glo luminescence, at 10 µM, stronger effect = lower value

SMILES	viability [%]
CCOC(=O)C1CCN(c2c(NC3CCCCCCC3)c(=O)c2=O)CC1	90
Cc1c(/C(O)=C2/C(=O)C(=O)N(CCN3CCOCC3)C2c2cccs2)cnn1-c1ccccc1 (stereo not given)	88
c1ccc(CSCc2cn3ccsc3n2)cc1	93.5
O=c1c2ccccc2nc(SCc2cn3ccsc3n2)n1-c1ccc(F)cc1	73
Cc1cnc(C(=O)Nc2ccc(N3CCN(C(=O)OC(C)(C)C)CC3)cc2)cn1	109
COc1ccccc1N(C)S(=O)(=O)c1ccc(C(=O)NC2=NCCS2)cc1	104
C/C(N)=C(/C#N)C(=O)COC(=O)c1cc(S(=O)(=O)N2CCCCC2)ccc1C	88.5
O=C(NCc1ccc2c(c1)OCO2)c1ccc(NS(=O)(=O)c2ccc3c(c2)OCCO3)cc1	102
Cc1nnc(SCC(=O)NC(C)(C)C)n1CCc1ccccc1	93.5
CC(C)OC(=O)CSc1nnnn1-c1ccc2c(c1)OCCO2	99.5
Cc1sc2nc(SCC(=O)NCc3ccco3)n(CCc3ccccc3)c(=O)c2c1C	102
CC(=O)Nc1ccn(-c2ccccc2)n1	83
O=P(O)(O)C(O)C(F)(F)C(F)(F)C(F)(F)C(F)F (stereo not given)	108
COCCn1c(CN2CCN(c3ccccc3F)CC2)nc2c1c(=O)n(C)c(=O)n2C	105
O=C(CN1CCN(C2CCCCC2)CC1)Nc1ccccc1-c1ccccc1	90.5
COc1ccc(NC(=O)C23CCC(C)(C(=O)C2)C3(C)C)cc1 (stereo not given)	92.5
CC(C)(C)c1nc(CN2CCOCC2)ccc1O	109
CC(NC(=O)c1ccc2c(c1)OCO2)C(c1cccs1)N1CCOCC1 (stereo not given)	97.5
Cc1ccccc1NS(=O)(=O)c1cc(C(=O)N2CCCC2)ccc1C	108
O=C(C1CCCO1)N1CCc2ccccc21 (stereo not given)	85

SMILES	viability [%]
CCc1ccc(NS(=O)(=O)c2ccc3[nH]cc(C(=O)N4CCCCC4)c(=O)c3c2)cc1	124
O=C1COc2ccc(C(=O)COC(=O)CCc3ccc(S(=O)(=O)N4CCOCC4)cc3)cc2N1	105
CC(C)CCNC(=O)C(c1ccco1)N(CC1CCCO1)C(=O)Cn1nnc2ccccc21 (stereo not given)	100
CCOc1ccc(CCNC(=O)CCc2nc(-c3ccc(OC)cc3)no2)cc1OCC	86.5
COc1cccc(-n2c(C)nc3c(cnn3-c3ccc(Cl)cc3)c2=O)c1	92.5
CCOC(=O)c1sc2nc(SCC#N)n(CCCN3CCCC3=O)c(=O)c2c1C	80.5
COc1ccc(-c2nc(SC)n(S(=O)(=O)c3ccccc3)n2)cc1	80
CC(=O)NCc1cccc(CNC(C)=O)n1	84.5
Cc1ccc(-c2nc(N)n(C(=O)c3cccnc3)n2)cc1	86.5
CCOCCCNC(=O)c1cc2sc(Cl)cc2n1CC	89
O=C(COc1ccc(S(=O)(=O)N2CCCC2)cc1Cl)NC1CC1	126
O=C(CSc1nc2ccccc2nc1SCC(=O)N1CCOCC1)N1CCOCC1	100
CCOc1ccc(/C=N/n2cnnc2)cc1	101
COc1cccc2cc(C(=O)N3CCc4ccccc43)c(=O)oc12	92
Cc1n[nH]c(C)c1S(=O)(=O)Nc1ccc2c(c1)OCCO2	93
O=C(Cn1c(C(=O)NCC2CCCO2)cc2sccc21)c1ccccc1 (stereo not given)	94.5
Nn1cc(-c2ccccc2)nc1SCC(=O)N1CCN(S(=O)(=O)c2ccccc2)CC1	77
COc1cc(C(N)=O)ccc1OCc1ccccc1	86
CCCCn1c(CN(C)Cc2ccccc2)nc2c1c(=O)n(C)c(=O)n2C	83
CCOc1ccc(-c2nc(S(=O)(=O)c3ccccc3)c(NCc3cccnc3)o2)cc1	97

Test: HUVEC growth inhibition – cell-based, human, primary screen (AID 575);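 note: 100% = median of untreated cell wells with 0.1% DMSO on each plate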
Conditions: HUVEC proliferation, CellTiter-Glo luminescence, 72 h; at 10 µM; stronger effect = lower value
Method in brief: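 Test system – primary HUVEC, no more than 12 passages · Dosing – one dose, 10 µM final, 0.1% DMSO · Times – 72 h treatment at 37 °C · Measured by – ATP-based CellTiter-Glo luminescent read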

SMILES	viability [%]
CCOC(=O)C1CCN(c2c(NC3CCCCCCC3)c(=O)c2=O)CC1	92.2
Cc1c(/C(O)=C2/C(=O)C(=O)N(CCN3CCOCC3)C2c2cccs2)cnn1-c1ccccc1 (stereo not given)	116
c1ccc(CSCc2cn3ccsc3n2)cc1	104
O=c1c2ccccc2nc(SCc2cn3ccsc3n2)n1-c1ccc(F)cc1	64.6
Cc1cnc(C(=O)Nc2ccc(N3CCN(C(=O)OC(C)(C)C)CC3)cc2)cn1	100
COc1ccccc1N(C)S(=O)(=O)c1ccc(C(=O)NC2=NCCS2)cc1	85.8
C/C(N)=C(/C#N)C(=O)COC(=O)c1cc(S(=O)(=O)N2CCCCC2)ccc1C	82.2
O=C(NCc1ccc2c(c1)OCO2)c1ccc(NS(=O)(=O)c2ccc3c(c2)OCCO3)cc1	85.2
Cc1nnc(SCC(=O)NC(C)(C)C)n1CCc1ccccc1	105
CC(C)OC(=O)CSc1nnnn1-c1ccc2c(c1)OCCO2	99
Cc1sc2nc(SCC(=O)NCc3ccco3)n(CCc3ccccc3)c(=O)c2c1C	58.3
CC(=O)Nc1ccn(-c2ccccc2)n1	97.9
O=P(O)(O)C(O)C(F)(F)C(F)(F)C(F)(F)C(F)F (stereo not given)	110
COCCn1c(CN2CCN(c3ccccc3F)CC2)nc2c1c(=O)n(C)c(=O)n2C	84.5
O=C(CN1CCN(C2CCCCC2)CC1)Nc1ccccc1-c1ccccc1	91.4
COc1ccc(NC(=O)C23CCC(C)(C(=O)C2)C3(C)C)cc1 (stereo not given)	105
CC(C)(C)c1nc(CN2CCOCC2)ccc1O	106
CC(NC(=O)c1ccc2c(c1)OCO2)C(c1cccs1)N1CCOCC1 (stereo not given)	106
Cc1ccccc1NS(=O)(=O)c1cc(C(=O)N2CCCC2)ccc1C	82.9
O=C(C1CCCO1)N1CCc2ccccc21 (stereo not given)	94

SMILES	viability [%]
CCc1ccc(NS(=O)(=O)c2ccc3[nH]cc(C(=O)N4CCCCC4)c(=O)c3c2)cc1	102
O=C1COc2ccc(C(=O)COC(=O)CCc3ccc(S(=O)(=O)N4CCOCC4)cc3)cc2N1	80.3
CC(C)CCNC(=O)C(c1ccco1)N(CC1CCCO1)C(=O)Cn1nnc2ccccc21 (stereo not given)	101
CCOc1ccc(CCNC(=O)CCc2nc(-c3ccc(OC)cc3)no2)cc1OCC	81.9
COc1cccc(-n2c(C)nc3c(cnn3-c3ccc(Cl)cc3)c2=O)c1	79.8
CCOC(=O)c1sc2nc(SCC#N)n(CCCN3CCCC3=O)c(=O)c2c1C	68
COc1ccc(-c2nc(SC)n(S(=O)(=O)c3ccccc3)n2)cc1	86.1
CC(=O)NCc1cccc(CNC(C)=O)n1	88.4
Cc1ccc(-c2nc(N)n(C(=O)c3cccnc3)n2)cc1	95.1
CCOCCCNC(=O)c1cc2sc(Cl)cc2n1CC	60
O=C(COc1ccc(S(=O)(=O)N2CCCC2)cc1Cl)NC1CC1	112
O=C(CSc1nc2ccccc2nc1SCC(=O)N1CCOCC1)N1CCOCC1	110
CCOc1ccc(/C=N/n2cnnc2)cc1	78.8
COc1cccc2cc(C(=O)N3CCc4ccccc43)c(=O)oc12	95.2
Cc1n[nH]c(C)c1S(=O)(=O)Nc1ccc2c(c1)OCCO2	104
O=C(Cn1c(C(=O)NCC2CCCO2)cc2sccc21)c1ccccc1 (stereo not given)	101
Nn1cc(-c2ccccc2)nc1SCC(=O)N1CCN(S(=O)(=O)c2ccccc2)CC1	90.5
COc1cc(C(N)=O)ccc1OCc1ccccc1	91.6
CCCCn1c(CN(C)Cc2ccccc2)nc2c1c(=O)n(C)c(=O)n2C	71.1
CCOc1ccc(-c2nc(S(=O)(=O)c3ccccc3)c(NCc3cccnc3)o2)cc1	94.2
